Data: ChEMBL document CHEMBL1148345, “Hydrophobic acetal and ketal derivatives of mannopeptimycin-alpha and desmethylhexahydromannopeptimycin-alpha: semisynthetic glycopeptides with potent activity against Gram-positive bacteria” (2004)
Converted amounts (≈) assume the structure as drawn.

Legend:
Format in all cases: functional
Staphylococcus [1] = assay: In vitro minimum inhibitory concentration against Staphylococcus species; Range is 0.5-2 ug/mL
Streptococcus [2] = assay: In vitro minimum inhibitory concentration against Streptococcus species
Enterococcus [3] = assay: In vitro minimum inhibitory concentration against Enterococcus species; Range is 2-4 ug/mL
Enterococcus [4] = assay: In vitro minimum inhibitory concentration against Enterococcus species; Range is 0.5-2 ug/mL
Staphylococcus [5] = assay: In vitro minimum inhibitory concentration against Staphylococcus species
Enterococcus faecalis = assay: Effective dose of compound against Enterococcus faecalis (GC 6189) in mice
In short: (§1)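 Murine protection models against S. aureus Smith (GC 4543) and E. faecalis (GC 6189). Compounds dosed in D5W (5% dextrose in water); vancomycin dosed in saline. Five dosages, five mice per dosage level. ED50 in mg/kg reported as the pooled mean from at least three separate tests.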

Staphylococcus aureus = assay: Effective dose of compound against […] Smith (GC 4543) in mice; in short: as §1
Streptococcus [6] = assay: In vitro minimum inhibitory concentration against Streptococcus species; Range is 0.12-0.25 ug/mL
Staphylococcus [7] = assay: In vitro minimum inhibitory concentration against Staphylococcus species; Range is 0.5-1 ug/mL
Enterococcus [8] = assay: In vitro minimum inhibitory concentration against Enterococcus species (in vitro); Range is 1-2 ug/mL
Staphylococcus [9] = assay: In vitro minimum inhibitory concentration against Staphylococcus species; Range is 1-2 ug/mL
Streptococcus [10] = assay: In vitro minimum inhibitory concentration against Streptococcus species; Range is 0.06-0.12 ug/mL
Enterococcus [11] = assay: In vitro minimum inhibitory concentration against Enterococcus species; Range is 0.5-4 ug/mL
Enterococcus [12] = assay: In vitro minimum inhibitory concentration against Enterococcus species; Range is 0.5-1 ug/mL
Staphylococcus [13] = assay: In vitro minimum inhibitory concentration against Staphylococcus species; Range is 0.25-1 ug/mL
Streptococcus [14] = assay: In vitro minimum inhibitory concentration against Streptococcus species; Range is 0.06-0.25 ug/mL
Enterococcus [15] = assay: In vitro minimum inhibitory concentration against Enterococcus species; Range is 1-2 ug/mL
Enterococcus [16] = assay: In vitro minimum inhibitory concentration against Enterococcus species
Staphylococcus [17] = assay: In vitro minimum inhibitory concentration against Staphylococcus species; Range is 1-4 ug/mL
Enterococcus [18] = assay: In vitro minimum inhibitory concentration against Enterococcus species; Range is 4-8 ug/mL
Enterococcus [19] = assay: In vitro minimum inhibitory concentration against Enterococcus species; Range is 0.12-0.25 ug/mL
Staphylococcus [20] = assay: In vitro minimum inhibitory concentration against Staphylococcus species; Range is 0.06-0.12 ug/mL
Streptococcus [21] = assay: In vitro minimum inhibitory concentration against Streptococcus species; Range is 0.12-1 ug/mL
Enterococcus [22] = assay: In vitro minimum inhibitory concentration against Enterococcus species; Range is 0.5-128 ug/mL
Streptococcus [23] = assay: In vitro minimum inhibitory concentration against Streptococcus species; Range is 0.12-0.5 ug/mL

SMILES: NC1=NC[C@@H]([C@H](O)[C@@H]2NC(=O)[C@@H](Cc3ccc(O[C@H]4O[C@H](CO)[C@@H](O[C@H]5O[C@@H]6COC(c7ccccc7)O[C@H]6[C@H](O)[C@@H]5O)[C@H](O)[C@@H]4O)cc3)NC(=O)C(CC3CCCCC3)NC(=O)CNC(=O)[C@H](CO)NC(=O)[C@@H]([C@@H](O)[C@@H]3CN=C(N)N3[C@H]3O[C@H](CO)[C@@H](O)[C@H](O)[C@@H]3O)NC2=O)N1 (stereo not given in full)
- MIC (Staphylococcus [1]): 2 mg/L (≈ 1.45 µM)
- MIC (Streptococcus [2]): ≤ 0.12 mg/L
- MIC (Enterococcus [3]): 4 mg/L (≈ 2.91 µM)

SMILES: C[C@@H](c1ccccc1)C1NC(=O)CNC(=O)[C@H](CO)NC(=O)[C@@H]([C@@H](O)[C@@H]2CN=C(N)N2[C@H]2O[C@H](CO)[C@@H](O)[C@H](O)[C@@H]2O)NC(=O)[C@H]([C@@H](O)[C@@H]2CN=C(N)N2)NC(=O)[C@@H](Cc2ccc(O[C@H]3O[C@H](CO)[C@@H](O[C@H]4O[C@@H]5COC(C6CCCCC6)O[C@H]5[C@H](O)[C@@H]4O)[C@H](O)[C@@H]3O)cc2)NC1=O (stereo not given in full)
- MIC (Streptococcus [2]): ≤ 0.12 mg/L
- MIC (Enterococcus [4]): 2 mg/L (≈ 1.44 µM)
- MIC (Staphylococcus [5]): 1 mg/L (≈ 0.72 µM)
- ED50 (Enterococcus faecalis): 0.19 mg/kg
- ED50 (Staphylococcus aureus): 0.07 mg/kg

SMILES: C[C@@H](c1ccccc1)C1NC(=O)CNC(=O)[C@H](CO)NC(=O)[C@@H]([C@@H](O)[C@@H]2CN=C(N)N2[C@H]2O[C@H](CO)[C@@H](O)[C@H](O)[C@@H]2O)NC(=O)[C@H]([C@@H](O)[C@@H]2CN=C(N)N2)NC(=O)[C@@H](Cc2ccc(O[C@H]3O[C@H](CO)[C@@H](O[C@H]4O[C@@H]5COC(c6ccccc6)O[C@H]5[C@H](O)[C@@H]4O)[C@H](O)[C@@H]3O)cc2)NC1=O (stereo not given in full)
- MIC (Staphylococcus [1]): 2 mg/L (≈ 1.45 µM)
- MIC (Streptococcus [6]): ≤ 0.25 mg/L
- ED50 (Enterococcus faecalis): 0.39 mg/kg
- MIC (Enterococcus [3]): 4 mg/L (≈ 2.89 µM)
- ED50 (Staphylococcus aureus): 0.19 mg/kg

SMILES: CCCCCC1OC[C@H]2O[C@H](O[C@H]3[C@H](O)[C@H](O)[C@@H](Oc4ccc(C[C@H]5NC(=O)C([C@@H](C)c6ccccc6)NC(=O)CNC(=O)[C@H](CO)NC(=O)[C@@H]([C@@H](O)[C@@H]6CN=C(N)N6[C@H]6O[C@H](CO)[C@@H](O)[C@H](O)[C@@H]6O)NC(=O)[C@H]([C@@H](O)[C@@H]6CN=C(N)N6)NC5=O)cc4)O[C@@H]3CO)[C@@H](O)[C@@H](O)[C@@H]2O1 (stereo not given in full)
- MIC (Staphylococcus [7]): ≤ 1 mg/L
- MIC (Streptococcus [2]): ≤ 0.5 mg/L
- MIC (Enterococcus [8]): 2 mg/L (≈ 1.45 µM)

SMILES: C[C@@H](c1ccccc1)C1NC(=O)CNC(=O)[C@H](CO)NC(=O)[C@@H]([C@@H](O)[C@@H]2CN=C(N)N2[C@H]2O[C@H](CO)[C@@H](O)[C@H](O)[C@@H]2O)NC(=O)[C@H]([C@@H](O)[C@@H]2CN=C(N)N2)NC(=O)[C@@H](Cc2ccc(O[C@H]3O[C@H](CO)[C@@H](O[C@H]4O[C@@H]5COC(CC6CCCCC6)O[C@H]5[C@H](O)[C@@H]4O)[C@H](O)[C@@H]3O)cc2)NC1=O (stereo not given in full)
- MIC (Staphylococcus [9]): 2 mg/L (≈ 1.43 µM)
- MIC (Streptococcus [10]): ≤ 0.12 mg/L
- MIC (Enterococcus [3]): 4 mg/L (≈ 2.85 µM)

SMILES: NC1=NC[C@@H]([C@H](O)[C@@H]2NC(=O)[C@@H](Cc3ccc(O[C@H]4O[C@H](CO)[C@@H](O[C@H]5O[C@@H]6COC(Cc7ccccc7)O[C@H]6[C@H](O)[C@@H]5O)[C@H](O)[C@@H]4O)cc3)NC(=O)C(CC3CCCCC3)NC(=O)CNC(=O)[C@H](CO)NC(=O)[C@@H]([C@@H](O)[C@@H]3CN=C(N)N3[C@H]3O[C@H](CO)[C@@H](O)[C@H](O)[C@@H]3O)NC2=O)N1 (stereo not given in full)
- MIC (Enterococcus [11]): 4 mg/L (≈ 2.88 µM)
- MIC (Staphylococcus [9]): 2 mg/L (≈ 1.44 µM)
- MIC (Streptococcus [10]): ≤ 0.12 mg/L

SMILES: C[C@@H](c1ccccc1)C1NC(=O)CNC(=O)[C@H](CO)NC(=O)[C@@H]([C@@H](O)[C@@H]2CN=C(N)N2[C@H]2O[C@H](CO)[C@@H](O)[C@H](O)[C@@H]2O)NC(=O)[C@H]([C@@H](O)[C@@H]2CN=C(N)N2)NC(=O)[C@@H](Cc2ccc(O[C@H]3O[C@H](CO)[C@@H](O[C@H]4O[C@@H]5COC6(O[C@H]5[C@H](O)[C@@H]4O)C4CC5CC(C4)CC6C5)[C@H](O)[C@@H]3O)cc2)NC1=O (stereo not given in full)
- MIC (Streptococcus [2]): ≤ 0.06 mg/L
- MIC (Enterococcus [12]): 1 mg/L (≈ 0.701 µM)
- ED50 (Enterococcus faecalis): 1.8 mg/kg
- ED50 (Staphylococcus aureus): 0.04 mg/kg
- MIC (Staphylococcus [13]): 1 mg/L (≈ 0.701 µM)

SMILES: C[C@@H](c1ccccc1)C1NC(=O)CNC(=O)[C@H](CO)NC(=O)[C@@H]([C@@H](O)[C@@H]2CN=C(N)N2[C@H]2O[C@H](CO)[C@@H](O)[C@H](O)[C@@H]2O)NC(=O)[C@H]([C@@H](O)[C@@H]2CN=C(N)N2)NC(=O)[C@@H](Cc2ccc(O[C@H]3O[C@H](CO)[C@@H](O[C@H]4O[C@@H]5COC(Cc6ccccc6)O[C@H]5[C@H](O)[C@@H]4O)[C@H](O)[C@@H]3O)cc2)NC1=O (stereo not given in full)
- MIC (Streptococcus [14]): ≤ 0.25 mg/L
- MIC (Enterococcus [15]): 2 mg/L (≈ 1.43 µM)
- MIC (Staphylococcus [5]): 2 mg/L (≈ 1.43 µM)
- ED50 (Enterococcus faecalis): 1.04 mg/kg
- ED50 (Staphylococcus aureus): 0.23 mg/kg

SMILES: C[C@@H](c1ccccc1)C1NC(=O)CNC(=O)[C@H](CO)NC(=O)[C@@H]([C@@H](O)[C@@H]2CN=C(N)N2[C@H]2O[C@H](CO)[C@@H](O)[C@H](O)[C@@H]2O)NC(=O)[C@H]([C@@H](O)[C@@H]2CN=C(N)N2)NC(=O)[C@@H](Cc2ccc(O[C@H]3O[C@H](CO)[C@@H](O[C@H]4O[C@H](CO)[C@@H](O)[C@H](O)[C@@H]4O)[C@H](O)[C@@H]3O)cc2)NC1=O (stereo not given in full)
- MIC (Streptococcus [2]): > 32 mg/L
- MIC (Staphylococcus [5]): 128 mg/L (≈ 98.8 µM)
- ED50 (Staphylococcus aureus): 20 mg/kg
- MIC (Enterococcus [16]): > 128 mg/L

SMILES: C[C@@H](c1ccccc1)C1NC(=O)CNC(=O)[C@H](CO)NC(=O)[C@@H]([C@@H](O)[C@@H]2CN=C(N)N2[C@H]2O[C@H](CO)[C@@H](O)[C@H](O)[C@@H]2O)NC(=O)[C@H]([C@@H](O)[C@@H]2CN=C(N)N2)NC(=O)[C@@H](Cc2ccc(O[C@H]3O[C@H](CO)[C@@H](O[C@H]4O[C@@H]5COC6(O[C@H]5[C@H](O)[C@@H]4O)C4CCCC6CCC4)[C@H](O)[C@@H]3O)cc2)NC1=O (stereo not given in full)
- MIC (Streptococcus [2]): ≤ 0.06 mg/L
- MIC (Staphylococcus [17]): 4 mg/L (≈ 2.83 µM)
- MIC (Enterococcus [18]): 8 mg/L (≈ 5.65 µM)

SMILES: NC1=NC[C@@H]([C@H](O)[C@@H]2NC(=O)[C@@H](Cc3ccc(O[C@H]4O[C@H](CO)[C@@H](O[C@H]5O[C@@H]6COC7(O[C@H]6[C@H](O)[C@@H]5O)C5CC6CC(C5)CC7C6)[C@H](O)[C@@H]4O)cc3)NC(=O)C(CC3CCCCC3)NC(=O)CNC(=O)[C@H](CO)NC(=O)[C@@H]([C@@H](O)[C@@H]3CN=C(N)N3[C@H]3O[C@H](CO)[C@@H](O)[C@H](O)[C@@H]3O)NC2=O)N1 (stereo not given in full)
- MIC (Enterococcus [19]): 0.25 mg/L (≈ 0.176 µM)
- MIC (Streptococcus [2]): ≤ 0.06 mg/L
- MIC (Enterococcus [4]): 2 mg/L (≈ 1.41 µM)
- MIC (Staphylococcus [20]): ≤ 0.12 mg/L
- MIC (Streptococcus [10]): ≤ 0.12 mg/L
- ED50 (Enterococcus faecalis): 0.39 mg/kg
- ED50 (Staphylococcus aureus): 0.08 mg/kg
- MIC (Staphylococcus [13]): 1 mg/L (≈ 0.704 µM)

SMILES: C[C@@H](c1ccccc1)C1NC(=O)CNC(=O)[C@H](CO)NC(=O)[C@@H]([C@@H](O)[C@@H]2CN=C(N)N2[C@H]2O[C@H](CO)[C@@H](O)[C@H](O)[C@@H]2O)NC(=O)[C@H]([C@@H](O)[C@@H]2CN=C(N)N2)NC(=O)[C@@H](Cc2ccc(O[C@H]3O[C@H](CO)[C@@H](O[C@H]4O[C@@H]5COC6(CCCCC6)O[C@H]5[C@H](O)[C@@H]4O)[C@H](O)[C@@H]3O)cc2)NC1=O (stereo not given in full)
- MIC (Streptococcus [21]): 1 mg/L (≈ 0.727 µM)
- MIC (Staphylococcus [17]): 4 mg/L (≈ 2.91 µM)
- MIC (Enterococcus [18]): 8 mg/L (≈ 5.82 µM)

SMILES: CN[C@H](CC(C)C)C(=O)N[C@H]1C(=O)N[C@@H](CC(N)=O)C(=O)N[C@H]2C(=O)N[C@H]3C(=O)N[C@H](C(=O)N[C@H](C(=O)O)c4cc(O)cc(O)c4-c4cc3ccc4O)[C@H](O)c3ccc(c(Cl)c3)Oc3cc2cc(c3O[C@@H]2O[C@H](CO)[C@@H](O)[C@H](O)[C@H]2O[C@H]2C[C@](C)(N)[C@H](O)[C@H](C)O2)Oc2ccc(cc2Cl)[C@H]1O [VANCOMYCIN]
- MIC (Staphylococcus [1]): < 2 mg/L
- MIC (Enterococcus [22]): 128 mg/L (≈ 88.3 µM)
- MIC (Streptococcus [23]): ≤ 0.5 mg/L
- ED50 (Enterococcus faecalis): > 32 mg/kg
- ED50 (Staphylococcus aureus): 1 mg/kg
